Data set [1] concerns the target Mitogen-activated protein kinase 14 (Homo sapiens, UniProt Q16539). Briefly: Inhibition of p38MAPK alpha (unknown origin) at 10 uM relative to control.
In data set [2] the target is Rho-associated protein kinase 2 (Homo sapiens) (UniProt O75116). Briefly: Inhibition of ROCK-2 (unknown origin) at 10 uM.
Data set [3] has as its target Tyrosine-protein kinase Lck (Homo sapiens) (UniProt P06239). The experiment in a line: Inhibition of Lck (unknown origin) at 10 uM.
Data set [4] deals with Cynomolgus monkey. Briefly: Toxicity in cynomolgus monkey assessed as whitish vomiting at 6 to 20 mg/kg, po. Type of data set: organism-based, Macaca fascicularis. Conditions: in vivo.
Data set [5] is described as follows: Tmax in male Sprague-Dawley rat at 30 mg/kg, po by LC-MS/MS analysis. As to conditions: in vivo. Type of data set: ADME, organism-based.
In data set [6] the test system is Rattus norvegicus. The experiment in a line: Toxicity in Sprague-Dawley rat assessed as increase in piloerection at 150 mg/kg, po administered via gavage for daily 28 days followed by 2 weeks off without dosing. Format: organism-based. As to conditions: in vivo.
For data set [7], the system named is Rattus norvegicus. Briefly: In vivo inhibition of P38 MAPKalpha in Lewis rat assessed as decrease in LPS-stimulated TNFalpha level in serum at 10 mg/kg, po pretreated for 3 hrs followed by LPS addition measured after 1.5 hrs post dose. Type of data set: functional, organism-based. A digest of the protocol: (§1)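 Lewis rats, n = 8/group: females dosed orally at 10 mg/kg at −1, −3 or −5 h relative to LPS challenge, plus one male group dosed at −1 h. Male and female vehicle controls were given at −1 h. Serum TNFα was measured after LPS and compared with vehicle.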

In data set [8] the test system is Homo sapiens. The experiment in a line: In vivo inhibition of p38 MAPKalpha in human whole blood assessed as decrease in LPS-stimulated TNFalpha level at 10 to 30 mg treated for 36 hrs followed by LPS stimulation. Format: functional, organism-based. A digest of the protocol:
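Ex vivo read-out in healthy volunteers after a single oral dose (10, 20 or 30 mg; placebo-controlled, single-blind, randomized). Blood drawn pre-dose and at 1, 2, 4, 9, 24 and 36 h post-dose was stimulated with LPS. TNFα release is expressed relative to the LPS-stimulated pre-dose sample of the same subject.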

Data set [9] has as its system Rattus norvegicus. Briefly: Toxicity in rat assessed as soft feces at 30 to 300 mg/kg, po administered as single dose. Format: organism-based. Conditions: in vivo.
Data set [10] deals with Cynomolgus monkey. Briefly: Toxicity in cynomolgus monkey assessed as decrease in QT at 6 to 20 mg/kg, po. Type of data set: organism-based, Macaca fascicularis. As to conditions: in vivo.
For data set [11], the system named is Rattus norvegicus. Briefly: In vivo inhibition of P38 MAPKalpha in Lewis rat assessed as decrease in LPS-stimulated TNFalpha level in serum at 10 mg/kg, po pretreated for 5 hrs followed by LPS addition measured after 1.5 hrs post dose. Format: functional, organism-based. A digest of the protocol:
as §1

Data set [12] is described as follows: Tmax in female Sprague-Dawley rat at 30 mg/kg, po by LC-MS/MS analysis. Format: ADME, organism-based. Conditions: in vivo.
Data set [13] relates to Homo sapiens. Briefly: Toxicity in human assessed as change in body weight at 50 mg, po administered as single dose. Format: organism-based. Conditions: in vivo.
Data set [14] is described as follows: Drug metabolism in cynomolgus monkey liver microsomes assessed as N-(4-(4-(4-fluorophenyl)-1-methyl-2-(methylsulfinyl)-1H-imidazol-5-yl)pyridin-2-yl)acetamide formation at 10 to 100 uM. Type of data set: ADME, Macaca fascicularis, microsome. A digest of the protocol: (§2)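 Test compound incubated at 10, 30 and 100 μM with liver microsomes from rat, Cynomolgus monkey or human, and metabolites monitored.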
In general terms: Microsomes from liver hold many membrane-bound enzymes, among them those of drug oxidation.

In data set [15] the target is Tyrosine-protein kinase Lyn (Homo sapiens) (UniProt P07948). Briefly: Inhibition of Lyn (unknown origin) at 10 uM relative to control.
Sequence of Tyrosine-protein kinase Lyn (Homo sapiens) (P07948 2-512 limits assumed): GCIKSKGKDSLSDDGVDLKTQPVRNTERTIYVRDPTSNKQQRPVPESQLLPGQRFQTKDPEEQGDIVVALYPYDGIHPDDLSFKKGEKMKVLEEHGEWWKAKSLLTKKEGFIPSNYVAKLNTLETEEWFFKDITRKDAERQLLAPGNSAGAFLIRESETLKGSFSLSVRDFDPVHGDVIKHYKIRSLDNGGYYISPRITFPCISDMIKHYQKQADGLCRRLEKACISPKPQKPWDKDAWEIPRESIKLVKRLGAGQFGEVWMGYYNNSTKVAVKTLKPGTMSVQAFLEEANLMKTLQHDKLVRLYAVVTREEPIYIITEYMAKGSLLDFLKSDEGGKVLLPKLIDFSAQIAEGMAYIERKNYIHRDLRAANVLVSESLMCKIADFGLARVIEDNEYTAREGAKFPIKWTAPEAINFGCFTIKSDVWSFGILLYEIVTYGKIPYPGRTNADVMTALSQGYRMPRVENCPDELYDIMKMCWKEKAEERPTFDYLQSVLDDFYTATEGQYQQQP
The test system of data set [16] is Rattus norvegicus. The experiment in a line: Antiarthritic activity in Lewis rat assessed as collagen oligomeric matrix protein level in serum at 25 mg/kg, po bid administered for 10 days (Rbv = 0.17 +/- 0.02 U/l). Format: functional. In a few lines:
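Collagen-induced arthritis in male Lewis rats (5–6 per group). Groups received vehicle, dexamethasone 1 mg/kg, test item 50 mg/kg once daily, or 25 mg/kg twice daily for 10 days. Body weight, arthritic score and paw volume were monitored, and serum COMP was measured at the end.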

Data set [17] in a line: Half life in mongrel dog at 30 mg/kg, po by LC-MS/MS analysis. Type of data set: ADME, organism-based, Canis lupus familiaris. Conditions: in vivo. In a few lines:
(§3)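 Oral single-dose PK; plasma concentrations of parent and metabolite measured. Dogs: blood sampled 0.25 to 24 h after dosing. Humans: healthy subjects, placebo-controlled single-blind randomized consecutive dosing, plasma sampled predose and 0.25–36 h post dose. 10 mg also given fasting and fed in crossover. Parameters derived from individual concentration–time profiles.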

Data set [18] relates to Liver. The experiment in a line: Drug metabolism in rat liver microsomes assessed as N-(4-(4-(4-fluorophenyl)-1-methyl-2-(methylsulfinyl)-1H-imidazol-5-yl)pyridin-2-yl)acetamide formation at 10 to 100 uM. Type of data set: ADME, microsome. A digest of the protocol:
as §2

Data set [19] has as its system Cynomolgus monkey. The experiment in a line: Toxicity in cynomolgus monkey assessed as effect on mean blood preasure at 6 to 20 mg/kg, po. Format: organism-based, Macaca fascicularis. As to conditions: in vivo.
Data set [20] addresses Dual specificity mitogen-activated protein kinase kinase 4 (Homo sapiens) (UniProt P45985). Briefly: Inhibition of MKK4 (unknown origin) at 10 uM relative to control.
The target in data set [21] is Dual specificity mitogen-activated protein kinase kinase 6 (Homo sapiens) (UniProt P52564). The experiment in a line: Inhibition of MKK6 (unknown origin) assessed as decrease in p38alpha MAPK phosphorylation at 10 uM relative to control.
Sequence of Dual specificity mitogen-activated protein kinase kinase 6 (Homo sapiens) (P52564 whole entry): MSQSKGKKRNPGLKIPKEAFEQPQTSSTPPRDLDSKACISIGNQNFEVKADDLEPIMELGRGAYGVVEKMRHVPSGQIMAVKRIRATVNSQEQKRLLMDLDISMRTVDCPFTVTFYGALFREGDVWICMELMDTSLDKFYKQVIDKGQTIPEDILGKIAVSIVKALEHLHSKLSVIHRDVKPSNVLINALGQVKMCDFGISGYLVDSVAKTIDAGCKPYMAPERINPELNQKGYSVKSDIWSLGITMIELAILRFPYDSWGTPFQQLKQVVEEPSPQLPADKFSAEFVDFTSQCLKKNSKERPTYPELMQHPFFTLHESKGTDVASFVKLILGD
The subject of data set [22] is Rattus norvegicus. The experiment in a line: Toxicity in rat assessed as excessive defecation at 30 to 300 mg/kg, po administered as single dose. Format: organism-based. Conditions: in vivo.
A short description of data set [23]: Drug uptake in LPS-stimulated female Lewis rat serum at 10 mg/kg, po pretreated for 1 hrs followed by LPS addition measured after 1.5 hrs post dose. Type of data set: ADME, organism-based. Conditions: read-out: Drug uptake. In a few lines: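 Female Lewis rats, n = 8/group, dosed orally at 10 mg/kg at 1, 3 or 5 h before LPS challenge. Serum aliquots taken 1.5 h after LPS were used to measure drug concentration.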

The nature of data set [24]: AUC (0 to t) in cynomolgus monkey at 20 mg/kg, po measured on day 1 and 27 post dose by LC-MS/MS analysis. Conditions: in vivo. Type of data set: ADME, organism-based, Macaca fascicularis. A digest of the protocol: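 Within a 4-week oral toxicity study, Cynomolgus monkeys received 6, 12 or 20 mg/kg daily. Blood was sampled from 0.5 to 24 h post dose on days 1 and 27. Tmax, Cmax, T1/2 and AUC0–24 came from individual profiles of parent and metabolite.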

The test system of data set [25] is Liver. The experiment in a line: Drug metabolism in rat liver microsomes assessed as 4-(4-(4-fluorophenyl)-1-methyl-2-(methylsulfinyl)-1H-imidazol-5-yl)pyridin-2-amine formation at 10 to 100 uM. Type of data set: ADME, microsome. In a few lines: as §2
The species named for data set [26] is Homo sapiens. Briefly: Inhibition of PDE4 in LPS-stimulated human whole blood assessed as decrease in leukotriene B4 level in plasma.
Data set [27] in a line: Half life in Beagle dog at 40 mg/kg, po by LC-MS/MS analysis. Format: ADME, organism-based, Canis lupus familiaris. Conditions: in vivo. A digest of the protocol: as §3
Data set [28] concerns Rattus norvegicus. The experiment in a line: Toxicity in Sprague-Dawley rat assessed as premature death at 15 to 150 mg/kg, po administered via gavage for 28 days followed by 2 weeks off without dosing. Type of data set: organism-based. As to conditions: in vivo. In a few lines:
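Sprague–Dawley rats, 10–16 per group, 144 in total. Daily dosing for 28 days with vehicle or 15, 50 or 150 mg/kg; the top dose came from a range-finding study. Six males and six females from the control and high-dose groups were followed through a further 2-week treatment-free period. Clinical signs and histopathology recorded.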

The nature of data set [29]: Tmax in Beagle dog at 40 mg/kg, po by LC-MS/MS analysis. Conditions: in vivo. Format: ADME, organism-based, Canis lupus familiaris.

Structures are written as SMILES. The source made the active and inactive calls. The calls are words filed in the database; no cut-off is given here.

As usually defined, the inhibition is the relative decrease from the control value, in per cent. By Tmax is commonly meant the time from dosing to the highest level. The term half-life denotes the time in which the quantity being followed falls by half. What is called AUC(0-t) is exposure summed from dosing to a finite time, without extrapolation to infinity.

Sequence of Rho-associated protein kinase 2 (Homo sapiens) (O75116 whole entry, looked up): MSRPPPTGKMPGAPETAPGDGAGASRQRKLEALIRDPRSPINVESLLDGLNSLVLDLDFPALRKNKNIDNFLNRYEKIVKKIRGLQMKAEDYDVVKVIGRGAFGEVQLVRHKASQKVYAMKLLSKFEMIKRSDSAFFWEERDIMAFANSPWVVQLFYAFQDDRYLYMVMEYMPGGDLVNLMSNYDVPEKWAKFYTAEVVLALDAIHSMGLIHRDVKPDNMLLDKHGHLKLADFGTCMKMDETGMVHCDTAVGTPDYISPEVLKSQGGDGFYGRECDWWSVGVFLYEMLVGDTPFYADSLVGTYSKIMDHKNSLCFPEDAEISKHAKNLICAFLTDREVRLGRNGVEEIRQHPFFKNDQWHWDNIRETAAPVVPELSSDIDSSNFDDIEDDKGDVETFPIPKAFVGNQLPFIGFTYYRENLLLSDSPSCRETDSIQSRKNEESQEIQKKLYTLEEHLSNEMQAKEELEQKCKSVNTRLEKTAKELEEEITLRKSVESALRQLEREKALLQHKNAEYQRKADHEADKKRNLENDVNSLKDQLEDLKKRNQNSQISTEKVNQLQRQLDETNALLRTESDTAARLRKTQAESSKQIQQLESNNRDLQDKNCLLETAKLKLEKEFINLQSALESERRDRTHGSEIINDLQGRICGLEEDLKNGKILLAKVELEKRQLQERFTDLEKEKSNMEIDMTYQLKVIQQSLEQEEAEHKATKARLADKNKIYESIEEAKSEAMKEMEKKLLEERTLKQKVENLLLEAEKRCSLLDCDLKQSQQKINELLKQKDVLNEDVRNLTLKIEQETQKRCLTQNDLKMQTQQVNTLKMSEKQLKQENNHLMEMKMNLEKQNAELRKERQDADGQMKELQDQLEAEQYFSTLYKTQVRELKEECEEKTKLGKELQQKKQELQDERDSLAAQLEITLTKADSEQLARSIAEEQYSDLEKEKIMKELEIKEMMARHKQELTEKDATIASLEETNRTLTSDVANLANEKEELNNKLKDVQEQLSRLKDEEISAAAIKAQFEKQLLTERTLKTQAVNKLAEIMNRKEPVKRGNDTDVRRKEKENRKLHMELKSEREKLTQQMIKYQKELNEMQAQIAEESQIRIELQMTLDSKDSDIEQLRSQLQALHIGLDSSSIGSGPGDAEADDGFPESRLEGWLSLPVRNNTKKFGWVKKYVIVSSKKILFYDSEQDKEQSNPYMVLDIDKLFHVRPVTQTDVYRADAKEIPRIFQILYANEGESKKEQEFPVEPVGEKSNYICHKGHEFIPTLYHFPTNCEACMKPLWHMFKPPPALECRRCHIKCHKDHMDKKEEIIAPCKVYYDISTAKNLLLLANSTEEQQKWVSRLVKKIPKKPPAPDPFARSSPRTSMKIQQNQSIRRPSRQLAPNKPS
Sequence of Mitogen-activated protein kinase 14 (Q16539 whole entry): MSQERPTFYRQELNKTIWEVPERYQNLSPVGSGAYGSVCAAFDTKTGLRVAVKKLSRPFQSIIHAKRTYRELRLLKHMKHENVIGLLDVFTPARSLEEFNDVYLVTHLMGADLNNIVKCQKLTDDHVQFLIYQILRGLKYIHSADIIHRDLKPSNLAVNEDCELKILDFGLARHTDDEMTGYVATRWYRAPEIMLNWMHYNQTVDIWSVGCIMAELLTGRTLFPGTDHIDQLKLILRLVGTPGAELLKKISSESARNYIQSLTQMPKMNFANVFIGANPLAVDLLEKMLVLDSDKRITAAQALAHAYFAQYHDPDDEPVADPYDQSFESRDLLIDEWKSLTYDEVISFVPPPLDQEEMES
Sequence of Dual specificity mitogen-activated protein kinase kinase 4 (Homo sapiens) (P45985 whole entry): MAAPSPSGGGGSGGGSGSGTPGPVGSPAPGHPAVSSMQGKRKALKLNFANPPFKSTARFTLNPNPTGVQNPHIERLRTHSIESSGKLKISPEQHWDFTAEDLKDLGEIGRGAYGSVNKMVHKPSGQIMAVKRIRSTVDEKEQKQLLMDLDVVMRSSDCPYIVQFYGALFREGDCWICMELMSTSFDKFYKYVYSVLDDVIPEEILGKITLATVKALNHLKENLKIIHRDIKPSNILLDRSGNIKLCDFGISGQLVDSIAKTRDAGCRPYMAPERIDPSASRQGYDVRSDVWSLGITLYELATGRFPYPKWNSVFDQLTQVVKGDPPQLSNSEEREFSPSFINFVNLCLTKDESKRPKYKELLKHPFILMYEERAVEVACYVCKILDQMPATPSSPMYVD
Sequence of Tyrosine-protein kinase Lck (Homo sapiens) (P06239 2-509 limits assumed): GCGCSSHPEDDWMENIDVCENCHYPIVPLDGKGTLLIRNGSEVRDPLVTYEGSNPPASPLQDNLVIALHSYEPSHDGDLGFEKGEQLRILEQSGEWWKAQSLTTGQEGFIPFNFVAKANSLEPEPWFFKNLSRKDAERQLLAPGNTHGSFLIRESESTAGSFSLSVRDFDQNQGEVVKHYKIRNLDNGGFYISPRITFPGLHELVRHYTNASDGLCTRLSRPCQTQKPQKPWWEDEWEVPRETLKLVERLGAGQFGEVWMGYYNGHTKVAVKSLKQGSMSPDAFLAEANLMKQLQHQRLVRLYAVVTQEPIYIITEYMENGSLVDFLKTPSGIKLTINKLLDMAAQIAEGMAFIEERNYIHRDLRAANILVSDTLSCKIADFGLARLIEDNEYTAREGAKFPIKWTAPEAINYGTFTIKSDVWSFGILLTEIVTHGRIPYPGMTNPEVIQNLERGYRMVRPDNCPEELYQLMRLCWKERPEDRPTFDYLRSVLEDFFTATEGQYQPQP

For `Cn1c([S+](C)[O-])nc(-c2ccc(F)cc2)c1-c1ccnc(N)c1` (centres undefined), the inhibition result in [1], in data set [2] and in data set [3] was “inactive” throughout.
For `CC(=O)Nc1cc(-c2c(-c3ccc(F)cc3)nc([S+](C)[O-])n2C)ccn1` (centres undefined), the Activity result with Cynomolgus monkey [4] is “Toxic”; with Rattus norvegicus [6] it was “Toxic”; in the data set with Rattus norvegicus [9] it was “Toxic”; with Cynomolgus monkey [10], “Toxic”; with Homo sapiens [13], “Non-Toxic”; with Rattus norvegicus [16], 0.08 U/L. The Activity result is “Non-Toxic” with Cynomolgus monkey [19], “Toxic” in the data set with Rattus norvegicus [22] and “Non-Toxic” with Rattus norvegicus [28]. The Tmax worked out at 0.5 h in [5], 2 h in data set [12] and 1.5 h in data set [29]. In addition, the inhibition result with Rattus norvegicus [7], with Homo sapiens [8] and in the data set with Rattus norvegicus [11] was “Active” throughout. The Drug metabolism result (in data set [14]; in the data set on Liver [18]; with Liver [25]) was “Metabolite_Detected” in each case. The inhibition is 31% in [15], 37% in data set [20], 62% in [21] and “Dose-dependent effect” in the data set filed under Homo sapiens [26]. The half-life was 3.85 h in [17] and 7.8 h in data set [27]. Moreover, the concentration at 1.5 h in data set [23] turned out to be 237 ng/mL. For the same molecule, the AUC(0-t) in data set [24] is 79.6 µM·h.

For the origin of these results see ChEMBL document CHEMBL4028848, “Discovery of N-{4-[5-(4-Fluorophenyl)-3-methyl-2-methylsulfanyl-3H-imidazol-4-yl]-pyridin-2-yl}-acetamide (CBS-3595), a Dual p38α MAPK/PDE-4 Inhibitor with Activity against TNFα-Related Diseases” (J Med Chem, 2017).
